Source: PMC9371723 (Proceedings of the National Academy of Sciences of the …, 2022)

Tests used:
auxin-conjugating GH3s = conditions: competitive inhibitor; cited from earlier work
Physcomitrium patens = test: Moss GH3::GUS reporter line phenotype; format: in vivo; conditions: 10 μM, 15 d
How it was run: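 P. patens GH3::GUS reporter colonies cultured 15 d on BCDATG medium (0.8% agar) with or without 10 µM test compound and 10 µM IAA. GUS visualised histochemically with X-Gluc; ectopic leafy-like primordia scored.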

[1] = test system: DII-VENUS fusion reporter protein; conditions: IAA application; cited from earlier work
[2] = test system: Arabidopsis mutants tir1-1 afb2-1, axr1-3, sav3-2, yucQ; test: Lateral root formation in auxin signaling and biosynthesis mutants; format: in vivo, Arabidopsis thaliana
How it was run: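 Signalling and biosynthesis mutant seedlings, 4 d old, incubated with test compound for 3 more days. sav3-2 co-treated with 1 µM yucasinDF; yucQ co-treated with 1 µM kynurenine. Read-out was lateral root formation.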

AtTIR1–IAA7 peptide = AtTIR1–IAA7 peptide (Arabidopsis thaliana, UniProt Q570C0); test: SPR analysis of auxin-induced TIR1-IAA7 degron peptide interaction; format: binding
[3] = test system: AtGH3.3, IAA19, YUC6 expression; test: qRT-PCR of auxin-related genes in Arabidopsis; format: in vivo; conditions: after 60 min of treatment
How it was run: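 Seedlings from vertical GM plates moved to liquid GM for 24 h, then harvested at intervals (10–60 min) after test compound was added. SYBR qRT-PCR: 95 °C 20 s, then 40 cycles of 95 °C 3 s and 60 °C 30 s. ΔΔCt normalised to UBQ10; n = 4, Tukey HSD vs mock.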

AtAFB5–IAA7 = AtAFB5–IAA7 (Arabidopsis thaliana, UniProt Q9LTX2); test: SPR analysis of auxin-induced AFB5-IAA7 degron peptide interaction; format: binding
[4] = test system: Arabidopsis thaliana seedlings; test: Primary and lateral root growth of Arabidopsis seedlings; format: in vivo; conditions: IAA at 0.05 µM
How it was run: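 Primary root: seedlings grown vertically 6–8 d at 24 °C, continuous light, on GM plates with test compound (5 µM estradiol added for inducible lines); length recorded from photographs. Lateral root: seedlings grown vertically 6 d, moved to horizontal GM plates (2 g/L gellan gum) with chemicals for 2 d at 24 °C; lateral roots counted and primary root length measured.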

[5] = test system: Rice (Oryza sativa cv. Nipponbare) seedlings; test: Rice seedling primary root and mesocotyl assays; format: in vivo
How it was run: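 Rice cv. Nipponbare seeds sterilised 20 min in 6% hypochlorite, rinsed, then germinated 2 d in sterile water at 28 °C in the dark. Mesocotyl: seedlings submerged 5 d in water with chemicals. Root: seedlings grown on 0.6% water agar with chemicals (n = 11). Both at 25 °C, 18 h light/6 h dark.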

TAA1 = conditions: cited from earlier work
YUC monooxygenase = YUC monooxygenase inhibitors; cited from earlier work
AtGH3.11/JAR1 = conditions: cited from earlier work
endogenous IAA = conditions: within 30 min; cited from earlier work

Chain of AtTIR1–IAA7 peptide (Q570C0 whole entry, other chains not shown): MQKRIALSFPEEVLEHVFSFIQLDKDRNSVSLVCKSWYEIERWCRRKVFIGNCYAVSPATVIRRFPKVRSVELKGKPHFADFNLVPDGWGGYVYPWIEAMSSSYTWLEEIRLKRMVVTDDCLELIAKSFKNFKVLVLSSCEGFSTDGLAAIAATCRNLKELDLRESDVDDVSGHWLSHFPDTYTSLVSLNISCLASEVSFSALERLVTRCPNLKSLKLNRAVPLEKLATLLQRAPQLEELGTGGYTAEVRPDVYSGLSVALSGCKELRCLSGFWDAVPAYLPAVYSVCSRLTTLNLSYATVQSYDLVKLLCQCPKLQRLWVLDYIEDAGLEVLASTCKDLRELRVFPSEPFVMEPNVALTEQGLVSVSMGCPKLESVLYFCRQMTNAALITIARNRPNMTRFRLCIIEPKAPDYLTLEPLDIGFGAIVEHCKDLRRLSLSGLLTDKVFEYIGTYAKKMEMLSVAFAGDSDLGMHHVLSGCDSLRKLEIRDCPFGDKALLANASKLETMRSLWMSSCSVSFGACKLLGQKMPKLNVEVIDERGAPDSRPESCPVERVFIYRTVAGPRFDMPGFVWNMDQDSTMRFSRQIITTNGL
Chain of AtTIR1–IAA7 peptide (Q39255 whole entry partner, other chains not shown): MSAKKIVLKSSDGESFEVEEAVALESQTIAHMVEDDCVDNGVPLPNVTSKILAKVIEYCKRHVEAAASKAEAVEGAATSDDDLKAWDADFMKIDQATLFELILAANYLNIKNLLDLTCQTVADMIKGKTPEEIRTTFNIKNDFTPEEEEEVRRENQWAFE
Chain of AtAFB5–IAA7 (Q9LTX2 whole entry, other chains not shown): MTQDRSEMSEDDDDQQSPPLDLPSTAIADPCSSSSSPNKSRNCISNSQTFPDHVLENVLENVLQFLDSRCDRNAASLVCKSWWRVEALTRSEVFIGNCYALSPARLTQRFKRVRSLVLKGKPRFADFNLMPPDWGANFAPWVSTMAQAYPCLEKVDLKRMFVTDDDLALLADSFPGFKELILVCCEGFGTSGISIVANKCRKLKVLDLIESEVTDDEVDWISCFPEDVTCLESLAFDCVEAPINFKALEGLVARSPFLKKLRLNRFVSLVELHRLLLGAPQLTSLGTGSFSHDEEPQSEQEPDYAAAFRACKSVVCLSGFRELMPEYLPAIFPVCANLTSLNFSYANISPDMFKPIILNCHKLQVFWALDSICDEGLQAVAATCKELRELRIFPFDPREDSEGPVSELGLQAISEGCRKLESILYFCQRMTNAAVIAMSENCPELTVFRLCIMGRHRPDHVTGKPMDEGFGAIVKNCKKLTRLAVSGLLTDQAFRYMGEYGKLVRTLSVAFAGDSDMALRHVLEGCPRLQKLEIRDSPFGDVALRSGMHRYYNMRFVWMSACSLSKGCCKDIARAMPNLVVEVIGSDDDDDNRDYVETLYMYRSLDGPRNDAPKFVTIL
Chain of AtAFB5–IAA7 (Q39255 whole entry partner, other chains not shown): as the sequence (Q39255 whole entry partner, other chains not shown) above

Nc1ncnc2c1ncn2[C@@H]1O[C@H](COP(=O)(O)OCCc2c[nH]c3ccccc23)[C@@H](O)[C@H]1O [AEIP, Adenosine-5-[2-(1H-indol-3-yl)ethyl]phosphate]
in vitro activity against auxin-conjugating GH3s (auxin-conjugating GH3s): micromolar range

O=C(O)Cc1c[nH]c2ccccc12 [IAA, indole-3-acetic acid]
ectopic formation of leafy-like primordia (Physcomitrium patens): has not been induced
time to decomposition of DII-VENUS after application [1]: ≤ 10 min
lateral root formation in sav3-2 and yuc Q mutants ([2]; auxin biosynthesis mutants): induced by IAA to a similar extent as WT plants
lateral root formation in tir1-1 afb2-1 and axr1-3 mutants ([2]; auxin signaling mutants): showed resistance
effect on TIR1–IAA7 peptide association and dissociation (AtTIR1–IAA7 peptide): promotes interaction
expression of auxin biosynthesis gene YUC6 [3]: down-regulated
effect on AFB5–IAA7 peptide association and dissociation (AtAFB5–IAA7): promotes interaction
lateral root formation in WT roots [4]: promoted lateral root formation
mesocotyl elongation in rice ([5]; aerial part of rice seedlings): promoted mesocotyl elongation
primary root elongation in rice ([5]; rice roots): suppressed primary root elongation

Nc1ccccc1C(=O)C[C@H](N)C(=O)O [L-kynurenine]
inhibition of TAA1 (TAA1): competitively inhibit

OB(O)c1ccc(Oc2ccccc2)cc1 [PPBo]
IAA production (YUC monooxygenase): block IAA production

COCCC(=O)N1C[C@@H]2C[C@H](C1)c1ccc(NC(=O)c3ccc(-c4ccccc4)cc3)c(=O)n1C2 [jarin-1]
inhibition of AtGH3.11/JAR1 (AtGH3.11/JAR1): selectively inhibits

S=c1nc(-c2ccc(Cl)cc2)[nH][nH]1 [yucasin]
endogenous IAA level (endogenous IAA): decreased the endogenous IAA to almost basal level
